The record followed here is ChEMBL document CHEMBL1139351, “Synthesis and biological evaluation of vinca alkaloids and phomopsin hybrids” (J Med Chem, 2009).

Active and inactive are the calls of the source. The calls are words filed in the database; no cut-off is given here.

One experiment concerns KB. The experiment can be described thus: Cytotoxicity against human KB cells after 72 hrs. It is filed as functional, cell-based. In a few lines:
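KB human cells; growth followed for 72 h of drug exposure; IC50 taken as the concentration giving 50% growth inhibition.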

Experiment [1] can be described thus: Inhibition of tubulin polymerization assessed as ratio of IC50 for compound to IC50 for vinblastin by UV spectrophotometry. The method in brief: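 Microtubular protein purified from mammalian brain. Drug added from ethanol at several concentrations to free tubulin at 0 °C, then shifted to 37 °C. Assembly followed as OD at 350 nm for 1 min. Maximum assembly rate compared with a drug-free sample, giving IC50. Ratio taken against a vinblastine IC50 measured the same day on the same tubulin preparation.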

Experiment [2] is described as follows: Inhibition of tubulin polymerisation by UV spectrophotometry. In a few lines: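 Microtubular protein purified from mammalian brain. Drug in ethanol at several concentrations added to free tubulin at 0 °C, then shifted to 37 °C. Assembly followed as optical density at 350 nm for 1 min. Maximum assembly rate compared with a no-drug sample. IC50 derived from several concentrations and compared with vinblastine run the same day on the same tubulin preparation.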

Experiment [3] concerns the target Tubulin beta-5 chain (Homo sapiens) (UniProt P07437). The experiment can be described thus: Inhibition of beta tubulin nucleotide site assessed as inhibition of displacement of cold GDP by [alpha32P]GTP at 20 uM by rapid filtration technique. Also on record: scale not given: the % may be the effect or the level left.
The target is the same in experiment [4]. The experiment can be described thus: Inhibition of beta tubulin nucleotide site assessed as displacement of cold GDP by [alpha32P]GTP at 100 uM by rapid filtration technique. The arrangement: scale not given: the % may be the effect or the level left.
For experiment [5] the target is unchanged. The experiment can be described thus: Inhibition of beta tubulin nucleotide site assessed as inhibition of displacement of cold GDP by [alpha32P]GTP at 40 uM by rapid filtration technique.
The target is the same in experiment [6]. The experiment can be described thus: Inhibition of beta tubulin nucleotide site assessed as inhibition of displacement of cold GDP by [alpha32P]GTP by rapid filtration technique relative to phomopsin A.

Usually IC50 stands for the point on the concentration scale where inhibition reaches its midpoint.

Chain of Tubulin beta-5 chain (Homo sapiens) (P07437 whole entry): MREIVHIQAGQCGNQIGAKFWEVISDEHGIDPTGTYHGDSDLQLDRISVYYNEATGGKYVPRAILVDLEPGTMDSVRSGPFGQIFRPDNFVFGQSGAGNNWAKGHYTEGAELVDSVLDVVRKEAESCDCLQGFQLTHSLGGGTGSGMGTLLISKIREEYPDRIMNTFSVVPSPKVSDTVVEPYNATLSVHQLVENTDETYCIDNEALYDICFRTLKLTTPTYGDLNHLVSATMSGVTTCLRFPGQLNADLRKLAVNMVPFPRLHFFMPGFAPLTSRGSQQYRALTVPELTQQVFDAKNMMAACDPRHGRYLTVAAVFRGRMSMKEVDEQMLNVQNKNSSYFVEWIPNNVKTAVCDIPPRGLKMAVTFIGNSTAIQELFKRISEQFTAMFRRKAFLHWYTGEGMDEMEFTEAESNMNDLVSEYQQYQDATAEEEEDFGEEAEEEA

In the experiment on KB (Homo sapiens, KB, 72 h), `CCC1=C[C@@H]2C[C@](C(=O)OC)(c3cc4c(cc3OC)N(C)[C@H]3[C@@](O)(C(=O)OC)[C@H](OC(C)=O)[C@]5(CC)C=CCN6CC[C@]43[C@@H]65)c3[nH]c4ccccc4c3C[N+](CC(=O)N3CCC[C@H]3C(=O)N[C@H](C(=O)OCc3ccccc3)[C@@H](C)CC)(C1)C2` came in with an IC50 of 50 nM. Moreover, in experiment [1], the Ratio IC50 came out at 9.4.
With `CCC1=C[C@@H]2C[C@](C(=O)OC)(c3cc4c(cc3OC)N(C)[C@H]3[C@@](O)(C(=O)OC)[C@H](OC(C)=O)[C@]5(CC)C=CCN6CC[C@]43[C@@H]65)c3[nH]c4ccccc4c3CC[N+](CC(=O)N3CCC[C@H]3C(=O)N[C@H](C(=O)OCc3ccccc3)[C@@H](C)CC)(C1)C2`, in the experiment with KB (Homo sapiens, KB, 72 h), the IC50 came out at 300 nM. Also, in experiment [1], the Ratio IC50 was 1.4.
The like results for `CCC1=C[C@@H]2C[C@](C(=O)OC)(c3cc4c(cc3OC)N(C)[C@H]3[C@@](O)(C(=O)OC)[C@H](OC(C)=O)[C@]5(CC)C=CCN6CC[C@]43[C@@H]65)c3[nH]c4ccccc4c3C[N+](CC(=O)N3CCC[C@H]3C(=O)N[C@H](C(=O)N[C@@H](CC(=O)OCc3ccccc3)C(=O)OCc3ccccc3)[C@@H](C)CC)(C1)C2` were, in that order, 1300 nM and 1.8.
The corresponding values for `CCC1=C[C@@H]2C[C@](C(=O)OC)(c3cc4c(cc3OC)N(C)[C@H]3[C@@](O)(C(=O)OC)[C@H](OC(C)=O)[C@]5(CC)C=CCN6CC[C@]43[C@@H]65)c3[nH]c4ccccc4c3C[N+](CC(=O)N3CCC[C@H]3C(=O)OC)(C1)C2` are 100 nM and 2.
`CC[C@H](C)[C@H](NC(=O)[C@@H]1CCCN1C(=O)[C@H]1NC(=O)[C@H](C(C)C)NC(=O)[C@@H](NC)[C@@H](O)c2cc(Cl)c(O)c(c2)O[C@]1(C)CC)C(=O)NC(CC(=O)O)C(=O)O` (mixture of isomers) gave a half-inhibitory concentration (IC50) in experiment [2] of 400 nM.
`CCC1=C[C@@H]2CN(C1)Cc1c([nH]c3ccccc13)[C@@](C(=O)OC)(c1cc3c(cc1OC)N(C)[C@H]1[C@@](O)(C(=O)OC)[C@H](OC(C)=O)[C@]4(CC)C=CCN5CC[C@]31[C@@H]54)C2` (stereo in doubt; 3) [VINORELBINE] displayed an IC50 in the experiment with KB (kb) of 40 nM.
As to `CCC1=C[C@@H]2C[C@](C(=O)OC)(c3cc4c(cc3OC)N(C)[C@H]3[C@@](O)(C(=O)OC)[C@H](OC(C)=O)[C@]5(CC)C=CCN6CC[C@]43[C@@H]65)c3[nH]c4ccccc4c3C[N+](CC(=O)N3CCC[C@H]3C(=O)N[C@H](C(=O)N[C@@H](CC(=O)O)C(=O)O)[C@@H](C)CC)(C1)C2`, in the experiment with KB (Homo sapiens, KB, 72 h), the concentration for half-maximal inhibition (IC50) turned out to be 400 nM. The Ratio IC50 in experiment [1] was 19.4.
The corresponding values for `CCC1=C[C@@H]2C[C@](C(=O)OC)(c3cc4c(cc3OC)N(C)[C@H]3[C@@](O)(C(=O)OC)[C@H](OC(C)=O)[C@]5(CC)C=CCN6CC[C@]43[C@@H]65)c3[nH]c4ccccc4c3CC[N+](CC(=O)N3CCC[C@H]3C(=O)N[C@H](C(=O)O)[C@@H](C)CC)(C1)C2` are 700 nM and 1.7.
In the experiment on KB (Homo sapiens, KB, 72 h), `CCC1=C[C@@H]2C[C@](C(=O)OC)(c3cc4c(cc3OC)N(C)[C@H]3[C@@](O)(C(=O)OC)[C@H](OC(C)=O)[C@]5(CC)C=CCN6CC[C@]43[C@@H]65)c3[nH]c4ccccc4c3CC[N+](CC(=O)N3CCC[C@H]3C(=O)N[C@H](C(=O)N[C@@H](CC(=O)O)C(=O)O)[C@@H](C)CC)(C1)C2` displayed an IC50 of 100 nM. For the same compound, the Ratio IC50 in experiment [1] turned out to be 2.
In turn, `CCC1=C[C@@H]2C[C@](C(=O)OC)(c3cc4c(cc3OC)N(C)[C@H]3[C@@](O)(C(=O)OC)[C@H](OC(C)=O)[C@]5(CC)C=CCN6CC[C@]43[C@@H]65)c3[nH]c4ccccc4c3C[N+](CC(=O)N3CCC[C@H]3C(=O)N[C@H](C(=O)O)[C@@H](C)CC)(C1)C2` gave an IC50 in the experiment with KB (Homo sapiens, KB, 72 h) of 90 nM. Also, the Ratio IC50 in experiment [1] is 9.4.
Compound `CCC1=C[C@@H]2CN(C1)Cc1c([nH]c3ccccc13)[C@@](C(=O)OC)(c1cc3c(cc1OC)N(C)[C@H]1[C@@](O)(C(=O)OC)[C@H](OC(C)=O)[C@]4(CC)C=CCN5CC[C@]31[C@@H]54)C2` (stereo in doubt; 4) [VINORELBINE] showed a 50% inhibitory concentration (IC50) in the experiment with KB (kb) of 1 nM.
As to `CCC1=C[C@@H]2C[C@](C(=O)OC)(c3cc4c(cc3OC)N(C)[C@H]3[C@@](O)(C(=O)OC)[C@H](OC(C)=O)[C@]5(CC)C=CCN6CC[C@]43[C@@H]65)c3[nH]c4ccccc4c3CC[N+](CC(=O)N3CCC[C@H]3C(=O)OC)(C1)C2`, the IC50 in the experiment with KB (Homo sapiens, KB, 72 h) worked out at 80 nM. In addition, the Ratio IC50 in experiment [1] stood at 0.9.
As for `CC[C@]1(O)C[C@@H]2CN(CCc3c([nH]c4ccccc34)[C@@](C(=O)OC)(c3cc4c(cc3OC)N(C)[C@H]3[C@@](O)(C(=O)OC)[C@H](OC(C)=O)[C@]5(CC)C=CCN6CC[C@]43[C@@H]65)C2)C1` [VINBLASTINE], the Activity in experiment [3] worked out at 25%. For the same compound, the half-maximal inhibitory concentration (IC50) came to 2100 nM in experiment [2] and 1 nM with KB (Homo sapiens, KB, 72 h). In experiment [1], the Ratio IC50 amounted to 1.
As to `C=C(C)[C@@H]1NC(=O)[C@@H](NC)[C@@H](O)c2cc(Cl)c(O)c(c2)O[C@](C)(CC)[C@@H](C(=O)N2CC=C[C@H]2C(=O)N/C(C(=O)N/C(=C/C(=O)O)C(=O)O)=C(\C)CC)NC1=O` [PHOMOPSIN A], the outcome in experiment [3] was Active. For the same compound, the IC50 in experiment [2] stood at 560 nM.
For the compound `CCC1=C[C@@H]2C[C@](C(=O)OC)(c3cc4c(cc3OC)N(C)[C@H]3[C@@](O)(C(=O)OC)[C@H](OC(C)=O)[C@]5(CC)C=CCN6CC[C@]43[C@@H]65)c3[nH]c4ccccc4c3CC[N+](CC(=O)N3CCC[C@H]3C(=O)N[C@H](C(=O)N[C@@H](CC(=O)OCc3ccccc3)C(=O)OCc3ccccc3)[C@@H](C)CC)(C1)C2`, the outcome in experiment [3], in experiment [5] and in experiment [6] was inactive. Also, the Activity in experiment [4] stood at 55%. Further, the half-inhibitory concentration (IC50) in the experiment on KB (Homo sapiens, KB, 72 h) was determined as 700 nM. The Ratio IC50 in experiment [1] was 1.3.
